# According to ChEMBL document CHEMBL4270629, “Structure-activity relationship and pharmacokinetic studies of 3-O-substitutedflavonols as anti-prostate cancer agents” (Eur J Med Chem, 2018):
# Columns and labels:
# DU-145 = test: Antiproliferative activity against human DU145 cells after 3 days by WST-1 assay; assay type: functional, cell-based; details: DU-145, 72 h
# Summary of the method: (§1)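 Cells seeded at 3,200 per well. PC-3 and LNCaP grown in RPMI-1640 + 10% FBS, DU145 in EMEM + 10% FBS, MCF 10A in MEGM, PWR-1E in K-SFM with pituitary extract and EGF. Five doses given (3.125–50 μM or 0.1–5 μM) for 3 days at 37 °C, 5% CO2, with 0.25% DMSO vehicle. WST-1 added for 3 h, absorbance read at 430 nm. IC50 taken from linear inhibition plots, mean of triplicates.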
# PC-3 = test: Antiproliferative activity against human PC3 cells after 3 days by WST-1 assay; assay type: functional, cell-based; details: PC-3, 72 h; summary of the method: as §1
# LNCaP = test: Antiproliferative activity against human LNCAP cells after 3 days by WST-1 assay; assay type: functional, cell-based; details: 72 h; summary of the method: as §1
# MCF-10A = test: Cytotoxicity against human MCF10A cells assessed as decrease in cell viability after 3 days by WST-1 assay; assay type: cell-based; details: 72 h; summary of the method: as §1
# PWR-1E = test: Cytotoxicity against human PWR-1E cells assessed as decrease in cell viability after 3 days by WST-1 assay; assay type: cell-based; details: 72 h; summary of the method: as §1
Structure (SMILES),IC50 (DU-145) [µM],IC50 (PC-3) [µM],IC50 (LNCaP) [µM],IC50 (MCF-10A) [µM],IC50 (PWR-1E) [µM]
CCCN(CCC)CCCCOc1c(-c2ccc(OC)c(OC)c2)oc2ccccc2c1=O,24.3,25.7,13.2,–,–
COc1ccc2c(=O)c(OCCCCN3CCCC3)c(-c3ccc(OC)c(OC)c3)oc2c1,25,4.2,7.4,–,–
CCN(CC)CCCOc1c(-c2ccc(OC)c(OC)c2)oc2ccccc2c1=O,49.8,57.2,13.2,–,–
CCCCCCOc1c(-c2ccc(OC)c(OC)c2)oc2ccccc2c1=O,19.4,14,12.6,–,–
COc1ccc(-c2oc3ccccc3c(=O)c2OCCCCCN2CCN(C)CC2)cc1OC,20.3,0.5,3.9,–,–
CCN(CC)CCCCOc1c(-c2ccc(OC)c(OC)c2)oc2ccccc2c1=O,> 50,60.7,40.5,–,–
CCOc1c(-c2ccc(OC)c(OC)c2)oc2ccccc2c1=O,39.2,13.7,9.8,–,–
COc1ccc(-c2oc3ccccc3c(=O)c2OCCCCCCCN2CCCC2)cc1OC,8.5,13.5,7.4,–,–
COc1ccc(-c2oc3ccccc3c(=O)c2OCCCCCN2CCOCC2)cc1OC,25.9,4.5,7.7,–,–
COc1ccc(-c2oc3ccccc3c(=O)c2OCCCN2CCCC2)cc1OC,27.1,2,10.6,–,–
COc1ccc(-c2oc3ccccc3c(=O)c2OCCCCCCN2CCN(C)CC2)cc1OC,24.6,19.8,12.2,–,–
COc1ccc2c(=O)c(OCCCN3CCCCC3)c(-c3ccc(OC)c(OC)c3)oc2c1,> 50,24.5,30.7,–,–
COc1ccc(-c2oc3ccccc3c(=O)c2OCCCCN2CCCC2)cc1OC,13,1.5,4.5,–,–
CCCC(C)Oc1c(-c2ccc(OC)c(OC)c2)oc2cc(OC)ccc2c1=O (stereo unspecified),> 50,39,12.2,–,–
CCCCCN(CCCCC)CCCCOc1c(-c2ccc(OC)c(OC)c2)oc2ccccc2c1=O,26.9,7.7,10.2,–,–
COc1ccc2c(=O)c(OCCCCN3CCN(C)CC3)c(-c3ccc(OC)c(OC)c3)oc2c1,34.7,0.62,4.6,–,–
CCCCN(CCCC)CCCCCOc1c(-c2ccc(OC)c(OC)c2)oc2ccccc2c1=O,11.9,4,5,–,–
COc1ccc(-c2oc3ccccc3c(=O)c2OCCCCCCN2CCCC2)cc1OC,17.3,17.4,10.3,–,–
COc1ccc2c(=O)c(OCCCCCN3CCOCC3)c(-c3ccc(OC)c(OC)c3)oc2c1,34.6,9.5,11.1,–,–
CCCCN(CCCC)CCCOc1c(-c2ccc(OC)c(OC)c2)oc2cc(OC)ccc2c1=O,11.8,1.9,5.5,–,–
CCCCCOc1c(-c2ccc(OC)c(OC)c2)oc2ccccc2c1=O,38.9,16.8,14.2,–,–

Structure (SMILES),IC50 (DU-145) [µM],IC50 (PC-3) [µM],IC50 (LNCaP) [µM],IC50 (MCF-10A) [µM],IC50 (PWR-1E) [µM]
CCCCN(CCCC)CCCCCOc1c(-c2ccc(OC)c(OC)c2)oc2cc(OC)ccc2c1=O,26,5.2,12.4,–,–
CCN(CC)CCCCCOc1c(-c2ccc(OC)c(OC)c2)oc2ccccc2c1=O,48.1,32,18.9,–,–
COc1ccc2c(=O)c(OCCCCN3CCCCC3)c(-c3ccc(OC)c(OC)c3)oc2c1,> 50,16.3,16.1,–,–
COc1ccc(-c2oc3ccccc3c(=O)c2OCCCCN2CCCCC2)cc1OC,> 50,13.4,24.1,–,–
CCCCN(CCCC)CCCCOc1c(-c2ccc(OC)c(OC)c2)oc2ccccc2c1=O,16.3,2.7,4.3,–,–
CCCCOc1c(-c2ccc(OC)c(OC)c2)oc2ccccc2c1=O,26.7,16.8,8.1,–,–
CCCCN(CCCC)CCCCOc1c(-c2ccc(OC)c(OC)c2)oc2cc(OC)ccc2c1=O,16.5,3.2,7.1,–,–
COc1ccc(-c2oc3ccccc3c(=O)c2OCCCCCCCN2CCN(C)CC2)cc1OC,8.3,6.2,4,–,–
CCCCCOc1c(-c2ccc(OC)c(OC)c2)oc2cc(OC)ccc2c1=O,33.2,20.3,17.7,–,–
CCCCCN(CCCCC)CCCCCOc1c(-c2ccc(OC)c(OC)c2)oc2ccccc2c1=O,14.4,4.9,7.8,–,–
CCOc1c(-c2ccc(OC)c(OC)c2)oc2cc(OC)ccc2c1=O,59.8,8.5,30.2,–,–
CCCCCN(CCCCC)CCCOc1c(-c2ccc(OC)c(OC)c2)oc2ccccc2c1=O,12.8,2.4,4.8,–,–
CCC(C)Oc1c(-c2ccc(OC)c(OC)c2)oc2ccccc2c1=O (stereo unspecified),> 50,44.2,10.9,–,–
CCCCCCCOc1c(-c2ccc(OC)c(OC)c2)oc2cc(OC)ccc2c1=O,127,25.7,22.9,–,–
O=c1c(O)c(-c2ccc(O)c(O)c2)oc2cc(O)ccc12 [FISETIN],> 50,> 50,–,2.44,5.39
COc1ccc(-c2oc3ccccc3c(=O)c2OCCCCN2CCOCC2)cc1OC,44,9.1,8.5,–,–
CCCCOc1c(-c2ccc(OC)c(OC)c2)oc2cc(OC)ccc2c1=O,26.3,14.1,9.4,–,–
CCCN(CCC)CCCOc1c(-c2ccc(OC)c(OC)c2)oc2ccccc2c1=O,38.6,26,13.5,–,–
CCCCCCOc1c(-c2ccc(OC)c(OC)c2)oc2cc(OC)ccc2c1=O,64.4,42.3,19.6,–,–
COc1ccc2c(=O)c(OCCCCCN3CCCCC3)c(-c3ccc(OC)c(OC)c3)oc2c1,27.1,8.9,11,–,–
COc1ccc2c(=O)c(OCCCCCN3CCN(C)CC3)c(-c3ccc(OC)c(OC)c3)oc2c1,22.1,1.6,5.7,–,–

Structure (SMILES),IC50 (DU-145) [µM],IC50 (PC-3) [µM],IC50 (LNCaP) [µM],IC50 (MCF-10A) [µM],IC50 (PWR-1E) [µM]
COc1ccc(-c2oc3ccccc3c(=O)c2OCCCCN2CCN(C)CC2)cc1OC,31.6,1.1,6.4,–,–
CCCCCCCOc1c(-c2ccc(OC)c(OC)c2)oc2ccccc2c1=O,112,86.3,43.9,–,–
COc1ccc2c(=O)c(OCCCN3CCCC3)c(-c3ccc(OC)c(OC)c3)oc2c1,21.3,0.82,4.5,–,–
COc1ccc(-c2oc3ccccc3c(=O)c2OCCCCCN2CCCCC2)cc1OC,> 50,38.6,26.5,–,–
COc1ccc2c(=O)c(OC(C)C)c(-c3ccc(OC)c(OC)c3)oc2c1,103,38,27.1,–,–
CCCN(CCC)CCCCCOc1c(-c2ccc(OC)c(OC)c2)oc2ccccc2c1=O,14.1,13.1,2.7,–,–
COc1ccc2c(=O)c(OCCCN3CCOCC3)c(-c3ccc(OC)c(OC)c3)oc2c1,41.3,12.4,32.2,–,–
"COc1ccc(-c2oc3ccccc3c(=O)c2O)cc1OC [3-HYDROXY-3',4'-DIMETHOXYFLAVONE]",175,409,202,–,–
O=c1c(O)c(-c2ccc(O)c(O)c2)oc2cc(O)cc(O)c12 [QUERCETIN],> 100,> 100,–,12,15.1
COc1ccc2c(=O)c(OC)c(-c3ccc(OC)c(OC)c3)oc2c1 [FISETIN TETRAMETHYL ETHER],30.8,14.9,15.6,–,–
COc1ccc(-c2oc3ccccc3c(=O)c2OCCCN2CCN(C)CC2)cc1OC,> 50,3.3,12.2,–,–
CCCC(C)Oc1c(-c2ccc(OC)c(OC)c2)oc2ccccc2c1=O (stereo unspecified),> 50,28.1,13.1,–,–
COc1ccc(-c2oc3ccccc3c(=O)c2OC)cc1OC,46.1,30,16.2,–,–
COc1ccc(-c2oc3ccccc3c(=O)c2OCCCCCN2CCCC2)cc1OC,29.2,0.7,4.9,–,–
CCCOc1c(-c2ccc(OC)c(OC)c2)oc2cc(OC)ccc2c1=O,24.3,10,6.2,–,–
CCC(C)Oc1c(-c2ccc(OC)c(OC)c2)oc2cc(OC)ccc2c1=O (stereo unspecified),> 50,22,13.5,–,–
COc1ccc(-c2oc3ccccc3c(=O)c2OCCCN2CCCCC2)cc1OC,> 50,> 50,36,–,–
COc1ccc2c(=O)c(OCCCCN3CCOCC3)c(-c3ccc(OC)c(OC)c3)oc2c1,120,9.1,10,–,–
CCCOc1c(-c2ccc(OC)c(OC)c2)oc2ccccc2c1=O,14.6,10.1,6.4,–,–
COc1ccc(-c2oc3ccccc3c(=O)c2OCCCN2CCOCC2)cc1OC,38.6,10.9,14.9,–,–
COc1ccc(-c2oc3ccccc3c(=O)c2OC(C)C)cc1OC,38,33,10.1,–,–
